# Test results from ChEMBL document CHEMBL5712898, “H3K27me1 is essential for MMP-9-dependent H3N-terminal tail proteolysis during osteoclastogenesis” (Epigenetics Chromatin, 2018).
# Active and inactive are the calls of the source. The rule behind the calls is not given here.
# Experiments:
# [1] = tested on: Osteoclast; assay: Inhibition of EZH1/2 in M-CSF/RANKL-induced OCP cells (unknown origin) assessed as reduction in H3NT proteolysis at 2 uM cultured for 0, 1, 3, and 5 days with RANKL by Western blot analysis; settings: Homo sapiens, time 5.0 day
# [2] = tested on: Osteoclast; assay: Inhibition of EZH1/2 in M-CSF/RANKL-induced OCP cells (unknown origin) assessed as reduction in H3K27me3 level at 2 uM cultured for 0, 1, 3, and 5 days with RANKL by Western blot analysis; settings: Homo sapiens, time 5.0 day
# [3] = tested on: Osteoclast; assay: Inhibition of EZH1/2 in M-CSF/RANKL-induced OCP cells (unknown origin) assessed as reduction in H3K27me2 level at 2 uM cultured for 0, 1, 3, and 5 days with RANKL by Western blot analysis; settings: Homo sapiens, time 5.0 day
# [4] = biological target: Matrix metalloproteinase-9 (Homo sapiens) (UniProt P14780); assay: Inhibition of MMP-9 in M-CSF/RANKL-induced OCP cells (unknown origin) assessed as reduction in accumulation of G9a in the P region of Nfatc1 gene at 10 nM cultured for 3 days with RANKL by ChIPac-qPCR analysis; format: cell-based; settings: Osteoclast, time 3.0 day
# [5] = biological target: Matrix metalloproteinase-9 (Homo sapiens) (UniProt P14780); assay: Inhibition of MMP-9 in M-CSF/RANKL-induced OCP cells (unknown origin) assessed as reduction in accumulation of H3K27me1 in the P region of Nfatc1 gene at 10 nM cultured for 3 days with RANKL by ChIPac-qPCR analysis; format: cell-based; settings: Osteoclast, time 3.0 day
# Outline: (§1)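 Cells were 3-day RANKL-induced OCP cultures (30 ng/ml M-CSF, 50 ng/ml RANKL) with inhibitor in the medium. Chromatin was fixed with […], acetylated with 20 mM acetic anhydride, and immunoprecipitated; crosslinks were reversed overnight at 65 °C. Occupancy was measured by qPCR at the Nfatc1 promoter, the Lif coding region and the Xpr1 promoter plus coding region. Data are given as mean ± SD.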
# [6] = biological target: Matrix metalloproteinase-9 (Homo sapiens) (UniProt P14780); assay: Inhibition of MMP-9 in M-CSF/RANKL-induced OCP cells (unknown origin) assessed as reduction in Lif mRNA expression at 10 nM cultured for 3 days with RANKL by RT-qPCR analysis; format: cell-based; settings: Osteoclast, time 3.0 day
# Outline: (§2)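 OCP cells were induced for 3 days with 30 ng/ml M-CSF and 50 ng/ml RANKL, with BIX01294 (1.5 µM) and/or MMP-9 inhibitor I (10 nM) added to the medium. Nfatc1, Lif and Xpr1 transcripts were quantified by RT-qPCR as fold change. Data are given as mean ± SD.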
# [7] = biological target: Matrix metalloproteinase-9 (Homo sapiens) (UniProt P14780); assay: Inhibition of MMP-9 in M-CSF/RANKL-induced OCP cells (unknown origin) assessed as reduction in Xpr1 mRNA expression at 10 nM co-treated with BIX01294 cultured for 3 days with RANKL by RT-qPCR analysis; format: cell-based; settings: Osteoclast, time 3.0 day
# Outline: as §2
# [8] = biological target: Matrix metalloproteinase-9 (Homo sapiens) (UniProt P14780); assay: Inhibition of MMP-9 in M-CSF/RANKL-induced OCP cells (unknown origin) assessed as reduction in Lif mRNA expression at 10 nM co-treated with BIX01294 cultured for 3 days with RANKL by RT-qPCR analysis; format: cell-based; settings: Osteoclast, time 3.0 day
# Outline: as §2
# [9] = biological target: Matrix metalloproteinase-9 (Homo sapiens) (UniProt P14780); assay: Inhibition of MMP-9 in M-CSF/RANKL-induced OCP cells (unknown origin) assessed as reduction in Xpr1 mRNA expression at 10 nM cultured for 3 days with RANKL by RT-qPCR analysis; format: cell-based; settings: Osteoclast, time 3.0 day
# Outline: as §2
# [10] = biological target: Matrix metalloproteinase-9 (Homo sapiens) (UniProt P14780); assay: Inhibition of MMP-9 in M-CSF/RANKL-induced OCP cells (unknown origin) assessed as reduction in H3NT proteolysis at 10 nM cultured for 0, 1, 3, and 5 days with RANKL by Western blot analysis; format: cell-based; settings: Osteoclast, time 5.0 day
# Outline: (§3)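 Osteoclast precursor cells cultured with 30 ng/ml M-CSF plus 50 ng/ml RANKL for 0, 1, 3 or 5 days, with BIX01294 (1.5 µM) and/or MMP-9 inhibitor I (10 nM) in the medium. Nuclei were isolated in HEPES pH 7.4 sucrose buffer with 0.2% Triton X-100, and chromatin was extracted in EDTA/EGTA buffer. Cleaved H3 was detected as a faster-migrating band on Western blot with H3 C-terminal antibody.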
# [11] = biological target: Matrix metalloproteinase-9 (Homo sapiens) (UniProt P14780); assay: Inhibition of MMP-9 in M-CSF/RANKL-induced OCP cells (unknown origin) assessed as reduction in Nfatc1 mRNA expression at 10 nM cultured for 3 days with RANKL by RT-qPCR analysis; format: cell-based; settings: Osteoclast, time 3.0 day
# Outline: as §2
# [12] = biological target: Matrix metalloproteinase-9 (Homo sapiens) (UniProt P14780); assay: Inhibition of MMP-9 in M-CSF/RANKL-induced OCP cells (unknown origin) assessed as reduction in accumulation of H3K27me1 in the P and CR region of Xpr1 gene at 10 nM cultured for 3 days with RANKL by ChIPac-qPCR analysis; format: cell-based; settings: Osteoclast, time 3.0 day
# Outline: as §1
# [13] = biological target: Matrix metalloproteinase-9 (Homo sapiens) (UniProt P14780); assay: Inhibition of MMP-9 in M-CSF/RANKL-induced OCP cells (unknown origin) assessed as reduction in accumulation of G9a in the CR region of Lif gene at 10 nM cultured for 3 days with RANKL by ChIPac-qPCR analysis; format: cell-based; settings: Osteoclast, time 3.0 day
# [14] = biological target: Matrix metalloproteinase-9 (Homo sapiens) (UniProt P14780); assay: Inhibition of MMP-9 in M-CSF/RANKL-induced OCP cells (unknown origin) assessed as reduction in accumulation of H3K27me1 in the CR region of Lif gene at 10 nM cultured for 3 days with RANKL by ChIPac-qPCR analysis; format: cell-based; settings: Osteoclast, time 3.0 day
# Outline: as §1
# [15] = biological target: Matrix metalloproteinase-9 (Homo sapiens) (UniProt P14780); assay: Inhibition of MMP-9 in M-CSF/RANKL-induced OCP cells (unknown origin) assessed as reduction in Nfatc1 mRNA expression at 10 nM co-treated with BIX01294 cultured for 3 days with RANKL by RT-qPCR analysis; format: cell-based; settings: Osteoclast, time 3.0 day
# Outline: as §2
# [16] = biological target: Matrix metalloproteinase-9 (Homo sapiens) (UniProt P14780); assay: Inhibition of MMP-9 in M-CSF/RANKL-induced OCP cells (unknown origin) assessed as reduction in accumulation of G9a in the P and CR region of Xpr1 gene at 10 nM cultured for 3 days with RANKL by ChIPac-qPCR analysis; format: cell-based; settings: Osteoclast, time 3.0 day
# [17] = biological target: Matrix metalloproteinase-9 (Homo sapiens) (UniProt P14780); assay: Inhibition of MMP-9 in M-CSF/RANKL-induced OCP cells (unknown origin) assessed as reduction in TRAP-positive cells at 10 nM co-treated with 1.5 uM BIX01294 cultured for 0, 1, 3, and 5 days with RANKL by light microscopic analysis; format: cell-based; settings: Osteoclast, time 5.0 day
# Outline: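 OCP cells were differentiated with 30 ng/ml M-CSF and 50 ng/ml RANKL, with media carrying BIX01294 (1.5 µM) and/or MMP-9 inhibitor I (10 nM). On days 0, 1, 3 and 5 cells were formaldehyde-fixed and stained for tartrate-resistant acid phosphatase with an acid phosphatase leukocyte kit. TRAP-positive cells with three or more nuclei were counted as osteoclasts under a light microscope.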
# [18] = biological target: Matrix metalloproteinase-9 (Homo sapiens) (UniProt P14780); assay: Inhibition of MMP-9 in M-CSF/RANKL-induced OCP cells (unknown origin) assessed as reduction in H3NT proteolysis at 10 nM co-treated with 1.5 uM BIX01294 cultured for 0, 1, 3, and 5 days with RANKL by Western blot analysis; format: cell-based; settings: Osteoclast, time 5.0 day
# Outline: as §3
# Sequence of Matrix metalloproteinase-9 (Homo sapiens) (P14780 whole entry): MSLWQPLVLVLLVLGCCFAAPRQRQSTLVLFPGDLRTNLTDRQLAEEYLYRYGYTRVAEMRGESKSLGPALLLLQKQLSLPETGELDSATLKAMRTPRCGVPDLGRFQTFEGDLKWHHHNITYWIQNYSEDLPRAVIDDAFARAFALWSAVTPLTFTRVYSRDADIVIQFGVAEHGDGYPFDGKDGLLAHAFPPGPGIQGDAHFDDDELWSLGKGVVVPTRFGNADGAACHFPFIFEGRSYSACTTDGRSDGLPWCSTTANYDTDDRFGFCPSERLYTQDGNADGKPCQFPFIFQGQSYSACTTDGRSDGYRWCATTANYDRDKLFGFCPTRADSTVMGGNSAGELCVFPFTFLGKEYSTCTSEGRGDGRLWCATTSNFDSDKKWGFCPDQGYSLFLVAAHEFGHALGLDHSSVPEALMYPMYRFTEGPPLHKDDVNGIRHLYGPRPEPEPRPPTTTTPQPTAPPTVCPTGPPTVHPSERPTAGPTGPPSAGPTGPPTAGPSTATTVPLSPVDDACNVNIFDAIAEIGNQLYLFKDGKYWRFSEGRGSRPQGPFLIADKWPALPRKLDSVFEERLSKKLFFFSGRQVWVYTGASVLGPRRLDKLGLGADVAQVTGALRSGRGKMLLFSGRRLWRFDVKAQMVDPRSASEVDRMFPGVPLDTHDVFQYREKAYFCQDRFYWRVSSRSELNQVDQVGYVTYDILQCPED
SMILES,inhibition [1],inhibition [2],inhibition [3],inhibition [4],inhibition [5],inhibition [6],inhibition [7],inhibition [8],inhibition [9],inhibition [10],inhibition [11],inhibition [12],inhibition [13],inhibition [14],inhibition [15],inhibition [16],inhibition [17],inhibition [18]
CCCc1cc(C)[nH]c(=O)c1CNC(=O)c1cc(-c2ccc(N3CCN(C(C)C)CC3)nc2)cc2c1cnn2C(C)C,inactive,Active,Active,–,–,–,–,–,–,–,–,–,–,–,–,–,–,–
CCN(CC)Cc1cc(C)c(N(Cc2ccccc2)S(=O)(=O)c2ccc(OC)cc2)c(C(=O)NO)c1,–,–,–,inactive,inactive,Active,Active,Active,Active,Active,Active,inactive,inactive,inactive,Active,inactive,Active,Active
